Data from ChEMBL document CHEMBL3243970, “Synthesis and biological activity of some derivatives of thiochroman-4-one and tetrahydrothiapyran-4-one” (1977).
The source made the active and inactive calls. The calls are words filed in the database; no cut-off is given here.

Columns and labels:
[1] = test system: Bacillus subtilis; experiment: Antimicrobial activity against Bacillus subtilis assessed as growth inhibition at 91 ug/ml after 24 hrs by spectrophotometry; assay type: functional; details: read-out: GI
How it was run: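 Primary screen of Bacillus subtilis growth in the presence of test compound at 91 µg/mL.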

[2] = test system: Pseudomonas fluorescens; experiment: Antimicrobial activity against Pseudomonas fluorescens assessed as growth inhibition at 91 ug/ml after 24 hrs by spectrophotometry; assay type: functional; details: read-out: GI
[3] = test system: Bacillus subtilis; experiment: Antimicrobial activity against Bacillus subtilis assessed as growth inhibition after 24 hrs by spectrophotometry; assay type: functional, organism-based
[4] = test system: Pseudomonas fluorescens; experiment: Antimicrobial activity against Pseudomonas fluorescens assessed as growth inhibition after 24 hrs by spectrophotometry; assay type: functional, organism-based
[5] = test system: KB; experiment: Cytotoxicity against human KB cells assessed as growth inhibition after 24 hrs by crystal violet staining method; assay type: functional, cell-based
[6] = test system: L1210 (Mus musculus); experiment: Potentiation of mitomycin C-induced antitumor activity against mouse L1210 cells allografted in BDF1 mouse administered ip on days 2 to 6 post challenge relative to control
[7] = test system: KB; experiment: Cytotoxicity against human KB cells assessed as growth inhibition at 12.5 ug/ml after 24 hrs by crystal violet staining method; assay type: functional; details: read-out: GI
[8] = test system: Bacillus subtilis; experiment: Antimicrobial activity against Bacillus subtilis assessed as growth inhibition at 75 ug/ml after 24 hrs by spectrophotometry; assay type: functional; details: read-out: GI
[9] = test system: L1210 (Mus musculus); experiment: Potentiation of actinomycin D-induced antitumor activity against mouse L1210 cells allografted in BDF1 mouse administered ip on days 2 to 6 post challenge relative to control
[10] = test system: Pseudomonas fluorescens; experiment: Antimicrobial activity against Pseudomonas fluorescens assessed as growth inhibition at 75 ug/ml after 24 hrs by spectrophotometry; assay type: functional; details: read-out: GI
[11] = test system: KB; experiment: Cytotoxicity against human KB cells assessed as growth inhibition at 50 ug/ml after 24 hrs by crystal violet staining method; assay type: functional; details: read-out: GI

Compound | inhibition of growth at 91 µg/mL [1] [%] | inhibition of growth at 91 µg/mL [2] [%] | also measured
O=C1NN=C2CCSCC12 (centres undefined) | 0 | 0 | 
c1ccc(-n2ncc3c2-c2ccccc2SC3)cc1 |  |  | growth inhibition (GI) [3]: inactive; growth inhibition (GI) [4]: inactive; growth inhibition (GI) [5]: inactive
c1n[nH]c2c1CSCC2 | 0 | 0 | 
c1ccc2c(c1)SCc1cn[nH]c1-2 |  |  | T/C [6]: 10%; inhibition of growth at 12.5 µg/mL [7]: 28%; inhibition of growth at 75 µg/mL [8]: 100%; Activity [9]: inactive; inhibition of growth at 75 µg/mL [10]: 0%
O=S1(=O)Cc2c[n+]([O-])n(-c3ccccc3)c2-c2ccccc21 | 0 | 0 | 
O=S1(=O)Cc2cn[nH]c2-c2ccccc21 | 0 |  | 
O=C1CCS(=O)(=O)c2ccccc21 | 100 | 0 | inhibition of growth at 50 µg/mL [11]: 17%
O=S1(=O)Cc2cnoc2-c2ccccc21 | 0 |  | 
O=c1[nH]n(-c2ccccc2)c2c1CSCC2 | 0 | 0 | 
c1ccc2c(c1)SCc1cnoc1-2 | 100 | 0 | inhibition of growth at 50 µg/mL [11]: 100%
